# In the library only some 3.6% were active in any assay of this set; here they are far more common.
# PAFAH2 inh: PAFAH2 enzyme inhibitors, primary screen, biochemical, fluorescence polarization, human. actives 0.99% (n = 340,000). AID 492956, 2010. Platelet-activating factor acetylhydrolase 2, cytoplasmic (Homo sapiens), Q99487. recombinant PAFAH2, FP-rhodamine activity probe. inhibition, % at 3.39 µM;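 active = inhibition above the mean over all tested compounds plus 3 SD, cut at about 30% in these data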;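 note: inhibitors block probe labeling of enzyme so polarization drops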
# PAFAH1B2 inh: PAFAH1B2 enzyme inhibitors, primary screen, biochemical, fluorescence polarization, human. Platelet-activating factor acetylhydrolase IB subunit alpha2 (Homo sapiens), P68402. recombinant PAFAH1B2, FP-rhodamine activity probe. inhibition, % at 3.39 µM. actives 1.2% (n = 340,000). AID 492953, 2010;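 active = inhibition above the mean of all tested compounds plus 3 SD, cut at about 24% in these data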
# Target sequence (P68402 whole entry, looked up): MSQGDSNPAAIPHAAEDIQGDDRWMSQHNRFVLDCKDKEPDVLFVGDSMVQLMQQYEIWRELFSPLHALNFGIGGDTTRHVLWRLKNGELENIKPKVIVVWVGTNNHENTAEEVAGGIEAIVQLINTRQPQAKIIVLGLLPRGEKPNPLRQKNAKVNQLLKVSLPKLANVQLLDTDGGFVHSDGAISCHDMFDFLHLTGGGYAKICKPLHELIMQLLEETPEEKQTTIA
# IMP-1 inh: IMP-1 metallo-beta-lactamase inhibitors, primary screen, biochemical, epi-absorbance readout, Pseudomonas aeruginosa enzyme; metallo-beta-lactamase IMP-1 (Pseudomonas aeruginosa); purified IMP-1, nitrocefin hydrolysis, epi-absorbance fluorescence; inhibition, % at 5.6 µM; actives 0.45% (n = 290,000);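 active = inhibition above the mean plus 3 SD of all compounds in the same screening run, cut at about 4.5% in these data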
#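 System: purified recombinant IMP-1 beta-lactamase. Medium: Zinc- and detergent-supplemented HEPES buffer, pH 7.1. Compound: one 5.6 µM dose […]. Schedule: 15 min preincubation plus 25 min reaction at 25 °C. Technique: Epi-absorbance fluorescence, 480 nm excitation, 530 nm emission.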
# PAFAH1B3 FP inh: PAFAH1B3 enzyme inhibitors, primary screen, biochemical, fluorescence polarization, human; Platelet-activating factor acetylhydrolase IB subunit alpha1 (Homo sapiens), Q15102; recombinant PAFAH1B3, FP-rhodamine probe; inhibition, % at 3.39 µM; actives 0.28% (n = 340,000); AID 492972, 2010;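 active = inhibition above the screen-wide average of all tested compounds plus 3 SD, cut at about 25% in these data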
# pPAFAH FP inh: pPAFAH enzyme inhibitors, primary screen, biochemical, fluorescence polarization, human; inhibition, % at 3.39 µM; AID 463082, 2010; actives 1.5% (n = 330,000); recombinant pPAFAH, FP-rhodamine probe fluorescence polarization;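 active = inhibition above the mean inhibition across the screen plus 3 SD, cut at about 25% in these data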;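 note: inhibitors block binding of the rhodamine activity-based probe so polarization drops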
# Target sequence (Q13093 whole entry, looked up): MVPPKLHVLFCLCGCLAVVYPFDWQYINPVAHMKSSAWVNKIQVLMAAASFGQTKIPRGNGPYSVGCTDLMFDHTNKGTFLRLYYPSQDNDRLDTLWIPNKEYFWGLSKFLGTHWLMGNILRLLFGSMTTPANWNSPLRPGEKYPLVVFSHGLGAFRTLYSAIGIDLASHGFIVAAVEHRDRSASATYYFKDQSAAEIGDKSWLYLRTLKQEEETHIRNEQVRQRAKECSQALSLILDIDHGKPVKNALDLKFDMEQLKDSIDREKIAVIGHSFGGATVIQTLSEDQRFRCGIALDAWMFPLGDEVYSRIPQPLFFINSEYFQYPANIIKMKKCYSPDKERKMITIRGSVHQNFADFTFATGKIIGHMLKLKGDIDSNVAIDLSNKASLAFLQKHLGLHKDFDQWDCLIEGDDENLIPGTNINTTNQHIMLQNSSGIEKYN
# VIM-2 inh: VIM-2 metallo-beta-lactamase inhibitors, primary screen, biochemical, epi-absorbance readout, Pseudomonas aeruginosa enzyme | purified VIM-2, nitrocefin hydrolysis, epi-absorbance fluorescence | inhibition, % at 5.6 µM | actives 0.89% (n = 290,000);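 active = inhibition above the mean of all tested compounds plus 3 SD, cutoff set per screening run, cut at about 7.5% in these data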;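 note: red hydrolysis product quenches plate fluorescence so inhibitors raise well fluorescence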
# Hits are given with their value; . = inactive; / = no result shown.
SMILES,PAFAH2 inh,PAFAH1B2 inh,IMP-1 inh,PAFAH1B3 FP inh,pPAFAH FP inh,VIM-2 inh
COC(=O)CCC(=O)OC1(C)C(=O)C2=CN(CCCCO)C(c3ccc(OC)cc3)=CC2=C(Br)C1=O (configuration not stated),/,/,.,/,.,.
Cc1cccc(OCc2nnc(SCC(=O)N(c3ccccc3)C3CCS(=O)(=O)C3)o2)c1 (configuration not stated),.,.,/,.,.,/
O=C(NCCSc1ncc(-c2ccc(F)cc2)[nH]1)c1ccc2c(c1)OCO2,.,33,/,.,.,/
O=C(COC(=O)C1=COCCO1)Nc1ccccc1Oc1ccccc1,.,.,.,.,.,.
O=C(Nc1cccc([N+](=O)[O-])c1)Nc1cnccn1,.,.,.,.,.,.
O=C(NC(=S)Nc1ccccc1[N+](=O)[O-])c1ccco1,.,.,.,.,.,.
O=C(CCNC(=O)C1CCN(S(=O)(=O)c2ccccc2)CC1)NCc1ccncc1,.,.,.,.,.,.
COC(=O)[C@]1(C)N[C@H](c2ccc(-c3ccc(Cl)c(Cl)c3)c(OC)c2)[C@@H]2C(=O)N(C)C(=O)[C@@H]21,.,.,/,.,30,/
COC1=C(c2ccccc2)C(=O)c2ccccc2C1=O,.,.,.,.,.,.
O=C(O)[C@H](Cc1ccccc1)N1C(=O)c2c(Cl)c(Cl)c(Cl)c(Cl)c2C1=O,.,.,.,.,.,8.5
CN(CCC#N)C(=O)COC(=O)c1c2c(nc3ccccc13)/C(=C/c1ccco1)CC2,.,.,.,.,27,.
CC(=O)NS(=O)(=O)c1ccc(NC(=O)CC23CC4CC(CC(Br)(C4)C2)C3)cc1,.,24.5,.,.,.,.
CS(=O)(=O)Cc1ccc(C(=O)NC2CCSc3ccccc32)cc1 (configuration not stated),.,.,.,.,.,.
O=C(COC(=O)c1ccc(F)c(S(=O)(=O)N2CCOCC2)c1)NCCc1ccccc1,.,.,/,.,.,/
Cn1ccc(C(=O)OCC(=O)Nc2cccc3ccccc23)n1,50,.,.,.,.,.
Cc1ccc(-c2cnc(SCCNC(=O)c3ccco3)[nH]2)cc1,.,.,/,.,.,/
Cc1ccc2ccc3cccnc3c2n1,.,.,.,.,.,9.5
Cc1ccc(S(=O)(=O)Nc2nc(C)c(C(=O)Nc3ccccc3)s2)cc1,.,.,.,.,.,.
Cc1nc(Sc2ccccc2)c(C#N)c(C)c1[N+](=O)[O-],.,.,.,.,.,8.6
Cc1ccc(NC(=O)CNCc2ccc(Cl)cc2Cl)cc1S(=O)(=O)N(C)C,.,.,.,.,.,.
O=C(O)c1cccc(NC(CNS(=O)(=O)c2ccc(Cl)cc2)c2ccccc2)c1 (configuration not stated),.,75,.,.,26,.
Cc1ccc(NC(=O)COC(=O)CCc2c[nH]c3ccccc23)cc1[N+](=O)[O-],.,.,.,.,.,.
CCOc1ccc(C(=O)N/N=C/c2ccc(-c3ccc(S(=O)(=O)Nc4ncccn4)cc3)o2)cc1,.,.,.,.,.,.
Nc1nc(NCCO)nc(N2CCCCCC2)c1[N+](=O)[O-],.,.,.,.,.,.
O=C(CN1CCN(CC(=O)Nc2ccc3c(c2)OC2(CCCCC2)O3)CC1)Nc1cccc(F)c1,.,.,/,.,/,/
SMILES,PAFAH2 inh,PAFAH1B2 inh,IMP-1 inh,PAFAH1B3 FP inh,pPAFAH FP inh,VIM-2 inh
C#CC(C)(O)C1CC(CC(=O)O)C1(C)C (configuration not stated),.,.,/,.,/,/
COC(=O)C1=C(C)N(CCCC(=O)O)C(=O)NC1c1cccc(Cl)c1Cl (configuration not stated),.,.,/,.,.,/
O=C(N=Nc1c(O)n(Cc2ccccc2)c2ccccc12)c1ccncc1,.,.,.,.,.,11.0
O=C(Nc1ccccc1C(=O)O)c1cc(S(=O)(=O)Nc2cccc(F)c2)ccc1Cl,.,.,.,.,31.3,.
C/C=C/c1ccc(OCC(=O)O)c(OC)c1,.,.,.,.,.,.
Clc1ccc2nc(-c3ccccn3)c(Nc3ccc4c(c3)OCO4)n2c1,.,.,.,.,27,.
CC1CN(c2ncnc3c2c(-c2ccccc2)cn3-c2ccc(F)cc2)CC(C)O1 (configuration not stated),.,.,.,.,.,.
CCOc1ccc(N=Cc2c(C)[nH]n(-c3nc4ccccc4[nH]3)c2=O)cc1,.,.,7.2,.,.,.
CC(C)(C)c1cc(OC(=O)C2CCCC2)ccc1O,.,92.3,.,.,.,.
Cn1c(C(=O)NCCCN2CCN(c3ccccc3F)CC2)cc2c(=O)[nH]c3ccccc3c21,.,.,.,.,.,10.7
O=[N+]([O-])c1ccc(S(=O)(=O)Nc2ccc(S(=O)(=O)N3CCCC3)cc2)cc1,.,.,.,.,.,.
Cc1ccc(NC2=C/C(=N\S(=O)(=O)c3cccs3)c3ccccc3C2=O)c(C)c1,34.4,30.2,.,64.8,29.3,.
CCCCn1c(N)c(Sc2ccccc2)c(=O)[nH]c1=O,.,.,5.0,.,.,.
O=C(O)c1cc(OCc2ccccc2)cc(OCc2ccccc2)c1,.,29,.,.,.,.
O=C(CCSCCC(=O)NN=Cc1ccccc1O)NN=Cc1ccccc1O,.,.,/,.,/,/
CCc1cc2cc(C)ccc2nc1SCC(=O)NC1CCCC1,.,.,.,.,30.3,.
O=[N+]([O-])c1cc([N+](=O)[O-])c2oc(-c3ccccc3)c(Br)c2c1O,45.8,42.6,.,28.5,/,.
Cn1c2ccccc2c2nnc(SCC(=O)NC3CC3)nc21,.,.,.,.,.,9.2
O=C(COC(=O)c1ccc2ncsc2c1)NCc1cccc(Cl)c1,.,.,/,.,.,/
CCN1CCN(c2ccc(S(=O)(=O)N3CCCCC3)cc2NC(=O)c2ccc([N+](=O)[O-])s2)CC1,.,.,/,.,.,/
CCC1(C)CC(C(N)=S)CCO1 (configuration not stated),.,.,5.3,.,.,.
COc1ccc(N(C)S(=O)(=O)c2cccc(C(=O)N3CCN(S(=O)(=O)c4ccc(C)cc4)CC3)c2)cc1,.,55.4,.,.,.,.
O=C(CN1C(=O)NC2(CCCC2)C1=O)N1CCN(c2ccccc2Cl)CC1,.,.,/,.,.,/

# Screens: PubChem, The Scripps Research Institute Molecular Screening Center
